Measurements as given in ChEMBL document CHEMBL4028909, “Discovery of an Orally Bioavailable Benzofuran Analogue That Serves as a β-Amyloid Aggregation Inhibitor for the Potential Treatment of Alzheimer's Disease” (J Med Chem, 2018).
The source made the active and inactive calls. No cut-off for these calls is given here.

Assays:
[1] = biological target: Amyloid-beta precursor protein (Homo sapiens) (UniProt P05067); assay: Induction of HFIP-pretreated amyloid beta (1 to 42) (unknown origin) disaggregation after 1 hr by transmission electron microscopic method
Sequence of Amyloid-beta precursor protein (Homo sapiens) (P05067 whole entry): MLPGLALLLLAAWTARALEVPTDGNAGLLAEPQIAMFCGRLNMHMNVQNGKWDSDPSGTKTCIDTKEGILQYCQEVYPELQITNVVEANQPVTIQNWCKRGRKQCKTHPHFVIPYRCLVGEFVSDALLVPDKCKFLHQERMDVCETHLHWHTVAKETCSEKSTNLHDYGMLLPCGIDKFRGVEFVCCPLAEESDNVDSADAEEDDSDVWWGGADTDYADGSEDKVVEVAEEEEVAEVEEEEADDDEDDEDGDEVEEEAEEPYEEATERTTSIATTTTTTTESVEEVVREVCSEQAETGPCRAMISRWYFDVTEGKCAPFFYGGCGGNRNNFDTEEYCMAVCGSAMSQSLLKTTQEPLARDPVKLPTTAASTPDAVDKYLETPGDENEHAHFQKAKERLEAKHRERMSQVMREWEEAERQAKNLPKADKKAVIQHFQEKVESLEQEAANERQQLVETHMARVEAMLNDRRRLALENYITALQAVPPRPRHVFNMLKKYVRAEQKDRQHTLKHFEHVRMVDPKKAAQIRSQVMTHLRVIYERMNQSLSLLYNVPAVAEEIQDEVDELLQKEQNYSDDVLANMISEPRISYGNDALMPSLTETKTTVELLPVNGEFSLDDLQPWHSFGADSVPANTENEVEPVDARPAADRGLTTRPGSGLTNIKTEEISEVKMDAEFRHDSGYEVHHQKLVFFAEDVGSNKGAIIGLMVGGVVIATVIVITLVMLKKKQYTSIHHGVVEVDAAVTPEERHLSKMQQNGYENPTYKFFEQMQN

[2] = AUC (infinity) in mouse at 30 mg/kg, po; format: ADME, organism-based; design: dose 30 mg/kg, time infinity, route oral; details: in vivo
Summary of the method: (§1)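 Mice received a single dose of 3 mg/kg i.v. or 3, 10 or 30 mg/kg orally. Plasma concentration-time profiles were analysed for AUC from zero to infinity and to the last measured time (hr*ng/mL), Cmax (ng/mL, C0 after i.v.), Tmax and terminal half-life (hr), and oral bioavailability (%).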

[3] = Clearance in iv dosed monkey; format: ADME, organism-based, Macaca mulatta; details: rhesus monkey, in vivo
[4] = Clearance in iv dosed dog; format: ADME, organism-based, Canis lupus familiaris; details: in vivo
[5] = biological target: T1, Cytochrome P450 2A6 (Homo sapiens, UniProt P11509); assay: Inhibition of CYP2A6 in human liver microsomes preincubated for 5 mins followed by addition of NADPH generating system measured after 20 mins by LC-MS/MS analysis; format: ADME
T1 sequence (P11509 whole entry): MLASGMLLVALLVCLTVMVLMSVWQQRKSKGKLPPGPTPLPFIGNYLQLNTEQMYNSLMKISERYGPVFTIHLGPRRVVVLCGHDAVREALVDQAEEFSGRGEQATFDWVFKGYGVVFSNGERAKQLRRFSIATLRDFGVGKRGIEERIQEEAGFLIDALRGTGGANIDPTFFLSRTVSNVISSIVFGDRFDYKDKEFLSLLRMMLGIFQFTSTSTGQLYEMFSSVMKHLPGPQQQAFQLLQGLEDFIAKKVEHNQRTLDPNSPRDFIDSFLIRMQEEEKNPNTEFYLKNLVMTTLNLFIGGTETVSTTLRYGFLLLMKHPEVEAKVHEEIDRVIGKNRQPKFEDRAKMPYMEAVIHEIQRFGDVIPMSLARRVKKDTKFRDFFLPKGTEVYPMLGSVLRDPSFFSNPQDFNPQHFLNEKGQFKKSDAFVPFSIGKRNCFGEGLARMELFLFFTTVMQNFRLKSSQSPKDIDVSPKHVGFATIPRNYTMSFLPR
Summary of the method: (§2)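 Inhibition of each CYP isozyme (1A2, 2A6, 2C8, 2C9, 2C19, 2D6, 3A4) was measured in human liver microsomes. IC50 values were reported in μM.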

[6] = system: Rhesus monkey; assay: Volume of distribution at steady state in po dosed monkey; format: ADME, organism-based, Macaca mulatta; details: in vivo
[7] = Terminal half life in mouse at 3 mg/kg, iv; format: ADME, organism-based; details: in vivo, read-out: beta t1/2 (converted)
Summary of the method: (§3)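 Mouse pharmacokinetics: single i.v. dose of 3 mg/kg, or oral doses of 3, 10 and 30 mg/kg. Plasma concentration–time curves gave T1/2 (terminal, hr), Tmax (hr), Cmax, AUC and bioavailability (%).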

[8] = AUC in po dosed monkey; format: ADME, organism-based, Macaca mulatta; details: rhesus monkey, in vivo
[9] = system: Mus musculus; assay: Reversal of cognitive deficit in amyloid beta (1 to 42)-treated Alzheimer's disease ICR mouse model assessed as increase in spatial memory function administered orally for 3 consecutive days by Y maze test; format: functional
Summary of the method: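 Acute AD model: preformed Aβ aggregates injected directly into the brains of normal mice to induce acute neurotoxicity. Compound given orally for three consecutive days, then the Y-maze was run. Read-out is percentage of spontaneous alternation, compared against normal and vehicle-treated mice.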

[10] = system: HT-22; assay: Neuroprotective activity against amyloid beta-induced toxicity in mouse HT22 cells assessed as increase in cell viability preincubated for 1 hr followed by amyloid beta challenge measured after 18 hrs by MTT assay; format: functional, cell-based
Summary of the method: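 Mouse hippocampal HT22 cells were treated with compound at several concentrations and then exposed to preformed Aβ aggregates made from 25 μM monomeric Aβ. Viability was read by MTT and scaled between untreated cells and Aβ-only cells. Mean±SD of three independent experiments; one-way ANOVA with Dunnett test.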

[11] = biological target: Cytochrome P450 2C19 (Homo sapiens, UniProt P33261); assay: Inhibition of CYP2C19 in human liver microsomes preincubated for 5 mins followed by addition of NADPH generating system measured after 20 mins by LC-MS/MS analysis; format: ADME; summary of the method: as §2
Sequence of Cytochrome P450 2C19 (P33261 whole entry): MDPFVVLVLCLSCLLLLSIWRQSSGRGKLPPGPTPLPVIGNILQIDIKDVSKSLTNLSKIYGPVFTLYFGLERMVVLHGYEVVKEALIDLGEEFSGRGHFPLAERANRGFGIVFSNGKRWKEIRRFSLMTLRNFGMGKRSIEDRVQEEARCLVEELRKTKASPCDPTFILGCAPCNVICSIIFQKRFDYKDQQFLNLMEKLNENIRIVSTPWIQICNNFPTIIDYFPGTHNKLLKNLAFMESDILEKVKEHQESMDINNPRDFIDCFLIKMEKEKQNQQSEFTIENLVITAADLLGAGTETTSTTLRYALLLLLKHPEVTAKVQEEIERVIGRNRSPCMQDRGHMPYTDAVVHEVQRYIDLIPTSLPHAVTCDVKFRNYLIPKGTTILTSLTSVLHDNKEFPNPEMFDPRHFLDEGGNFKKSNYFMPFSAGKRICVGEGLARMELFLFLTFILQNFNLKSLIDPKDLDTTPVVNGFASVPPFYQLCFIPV

[12] = AUC (infinity) in mouse at 10 mg/kg, po; format: ADME, organism-based; design: dose 10 mg/kg, time infinity, route oral; details: in vivo; summary of the method: as §1
[13] = AUClast in mouse at 3 mg/kg, po; format: ADME, organism-based; design: dose 3 mg/kg, time 0 - last, route oral; details: in vivo; summary of the method: as §1
[14] = Oral bioavailability in mouse at 3 mg/kg; format: ADME, organism-based; details: in vivo; summary of the method: as §1
[15] = Tmax in mouse at 30 mg/kg, po; format: ADME, organism-based; details: in vivo; summary of the method: as §3
[16] = system: Mus musculus; assay: Antiamyloidogenic activity in po dosed double APP/PS1 transgenic Alzheimer's disease mouse model assessed as decrease in amyloid beta (1 to 42) levels in brain administered as qd for 8 weeks by sandwich ELISA; format: functional, organism-based
Summary of the method: (§4)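 APP/PS1 mice, 29 weeks old, were dosed orally once daily for eight weeks at 30 or 100 mg/kg, with a vehicle group. Brain tissue was homogenized and amyloid fibrils were solubilized to monomers. Aβ1-40 and Aβ1-42 were then quantified by immunoassay with antibodies specific to monomeric Aβ.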

[17] = system: Mus musculus; assay: Reversal of cognitive deficit in amyloid beta (1 to 42)-treated Alzheimer's disease ICR mouse model assessed as step-through latency time at 10 mg/kg, po administered for 3 consecutive days by passive avoidance test; format: functional
Summary of the method: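 Acute AD model: preformed Aβ aggregates injected into the brains of normal mice. Compound given orally for three consecutive days, then step-through passive avoidance was tested by a standard protocol. Read-out is step-through latency (sec), compared against control and vehicle groups.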

[18] = AUC (infinity) in mouse at 3 mg/kg, po; format: ADME, organism-based; design: dose 3 mg/kg, time infinity, route oral; details: in vivo; summary of the method: as §1
[19] = Cmax in po dosed monkey; format: ADME, organism-based, Macaca mulatta; design: route oral; details: rhesus monkey, in vivo
[20] = biological target: Amyloid-beta precursor protein (Homo sapiens) (UniProt P05067); assay: Induction of HFIP-pretreated amyloid beta (1 to 42) (unknown origin) disaggregation after 48 hrs by silver staining-based SDS-PAGE analysis
Summary of the method: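 Aβ aggregates were incubated with compound for 48 h, with congo red as positive control. Size distribution (monomer, dimer, trimer, high-molecular-weight species) was analysed by SDS-PAGE with silver staining at the start and at the end of incubation.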

[21] = system: Mus musculus; assay: Toxicity in double APP/PS1 transgenic Alzheimer's disease mouse model at 30 to 100 mg/kg, po qd administered for 8 weeks; format: organism-based; details: in vivo, 1344 h
Summary of the method: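 APP/PS1 double transgenic mice, 29 weeks old, dosed orally once daily at 30 or 100 mg/kg for eight weeks. Y-maze spontaneous alternation (%) was then measured against vehicle-treated mice, and mice were watched for apparent toxicity.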

[22] = biological target: Cytochrome P450 2C9 (Homo sapiens, UniProt P11712); assay: Inhibition of CYP2C9 in human liver microsomes preincubated for 5 mins followed by addition of NADPH generating system measured after 20 mins by LC-MS/MS analysis; format: ADME; summary of the method: as §2
Sequence of Cytochrome P450 2C9 (P11712 whole entry): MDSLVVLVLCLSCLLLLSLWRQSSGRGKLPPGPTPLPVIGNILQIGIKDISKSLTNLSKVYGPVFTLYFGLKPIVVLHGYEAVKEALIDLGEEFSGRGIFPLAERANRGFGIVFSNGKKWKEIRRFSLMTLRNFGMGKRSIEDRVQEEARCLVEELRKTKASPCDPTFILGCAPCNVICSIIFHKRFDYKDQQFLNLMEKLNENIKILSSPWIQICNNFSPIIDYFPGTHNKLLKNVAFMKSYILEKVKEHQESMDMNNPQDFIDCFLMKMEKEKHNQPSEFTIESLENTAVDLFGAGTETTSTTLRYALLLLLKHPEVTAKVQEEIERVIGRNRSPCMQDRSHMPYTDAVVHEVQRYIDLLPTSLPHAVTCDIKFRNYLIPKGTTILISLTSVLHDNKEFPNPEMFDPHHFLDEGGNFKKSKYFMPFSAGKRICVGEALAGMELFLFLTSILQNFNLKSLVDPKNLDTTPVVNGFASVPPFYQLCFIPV

[23] = system: Mus musculus; assay: Volume of distribution at steady state in po ICR mouse; format: ADME, organism-based; details: in vivo
[24] = Half-life in po dosed rat; details: in vivo
[25] = Half life in po ICR mouse; format: ADME, organism-based; details: in vivo
[26] = Half life in po dosed monkey; format: ADME, organism-based, Macaca mulatta; details: rhesus monkey, in vivo
[27] = Cmax in mouse at 30 mg/kg, po; format: ADME, organism-based; design: dose 30 mg/kg, route oral; details: in vivo; summary of the method: as §1
[28] = Clearance in iv dosed rat; format: ADME, organism-based; details: in vivo
[29] = system: Mus musculus; assay: Antiamyloidogenic activity in double APP/PS1 transgenic Alzheimer's disease mouse model assessed as amyloid beta (1 to 42) levels in brain at 100 mg/kg, po qd administered for 8 weeks by sandwich ELISA relative to control; format: functional; summary of the method: as §4

In the case of `COCCCc1ccc2oc(-c3ccc(OC)c(OC)c3)cc2c1`, the Activity [1] is reported as “Active”, the AUC(0-inf) [2] is reported as 10500 ng·h/mL and the clearance [3] is reported as 7 mL/min/kg. For the same molecule, the clearance [4] was 29 mL/min/kg, the IC50 [5] was > 50 µM and the Vdss [6] was 3.8 L/kg. The half-life [7] was 1.4 h, the AUC [8] was 13700 ng·h/mL and the Activity [9] was “Dose-dependent effect”. The ED50 ([9]; po) was 0.18 mg/kg, the Activity [10] was “Dose-dependent effect” and the IC50 [11] was > 50 µM. For the same molecule, the AUC(0-inf) [12] was 2290 ng·h/mL, the AUC(0-t) [13] was 246 ng·h/mL and the bioavailability [14] was 21.4%. For the same molecule, the Tmax [15] was 3 h, the Activity [16] was “Dose-dependent effect” and the Time [17] was 201.2 s. For the same molecule, the AUC(0-inf) [18] was 283 ng·h/mL, the Cmax [19] was 969 ng/mL and the Activity [20] was “Active”. For the same molecule, the Activity [21] was “Non-Toxic”, the IC50 [22] was > 50 µM and the Vdss [23] was 2.5 L/kg. The t1/2 [24] was 3.8 h, the half-life [25] was 5.87 h and the half-life [26] was 12.9 h. It also gave a Cmax [27] of 1700 ng/mL, a clearance [28] of 33 mL/min/kg and an Activity [29] of 70%.
